UCH37 inh – inhibitors of human deubiquitinating enzyme UCH37; Q9Y5K5; purified proteasome/UCH37, Ub-AMC cleavage fluorescence; inhibition, % (concentration not given with the values); hit rate 0.33% among 330,000; AID 588478;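 active means mean inhibition over replicate wells above about 20%, limit read from the data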;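 further: 0% = compound-free wells with enzyme and 100% = wells lacking proteasome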
Target sequence (Q9Y5K5 whole entry, looked up): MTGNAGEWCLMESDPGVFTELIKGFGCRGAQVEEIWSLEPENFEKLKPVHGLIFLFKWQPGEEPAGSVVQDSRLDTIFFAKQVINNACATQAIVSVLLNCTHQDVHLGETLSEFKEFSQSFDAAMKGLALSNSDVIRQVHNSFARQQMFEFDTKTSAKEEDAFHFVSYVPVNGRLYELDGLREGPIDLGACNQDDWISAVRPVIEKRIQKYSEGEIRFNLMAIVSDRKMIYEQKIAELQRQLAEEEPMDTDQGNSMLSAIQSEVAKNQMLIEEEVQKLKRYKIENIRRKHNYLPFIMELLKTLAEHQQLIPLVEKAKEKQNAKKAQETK
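Material: Human UCH37 enzyme supplied as purified proteasome complex | Schedule: 30 min preincubation with enzyme, 25 min cleavage at room temperature | Detection: AMC fluorescence 355/460 nm | Measure: % inhibition of Ub-AMC cleavage fluorescence | Controls: Wells without proteasome as full block, compound-free enzyme plus substrate as uninhibited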
NSD2 HMT inh – blocks human histone methyltransferase NSD2 | NSD2 peptide methylation, AlphaScreen, 120 min | inhibition, % at 12.5 µM | hit rate 0.54% among 310,000; in the data active means inhibition above about 50%
FGF22 binding – FGF22 (human) thermal shift binding. recombinant FGF22 thermal shift, SYPRO orange fluorescence; percent of sucrose octasulfate shift, DMSO zero. activity (Tm shift, normalised), % at 9.99 µM. Q9HCT0. hit rate 1.5% among 340,000. AID 651658;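 active means mean Tm shift, scaled 0 neutral to 100 positive control, at about 1.3% or above, every replicate too, limit read from the data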
Target sequence (Q9HCT0 whole entry, looked up): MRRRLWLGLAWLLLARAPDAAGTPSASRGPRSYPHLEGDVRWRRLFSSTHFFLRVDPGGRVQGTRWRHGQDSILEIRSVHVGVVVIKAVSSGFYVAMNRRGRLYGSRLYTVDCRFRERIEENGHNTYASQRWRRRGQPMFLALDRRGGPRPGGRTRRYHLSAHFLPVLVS
CASP6 VEID inh – caspase-6 (human) enzyme inhibition; purified caspase-6, Z-VEID-R110 cleavage fluorescence; P55212; inhibition, % at 12.5 µM; hit rate 0.53% among 350,000;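 active means mean inhibition across replicates at least about 35%, with every replicate also reaching that limit, limit read from the data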;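 further: 0% = median of neutral control wells and 100% = no fluorescence left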
SIRT5 inh – sirtuin-5 (human) deacylase inhibition. Purified SirT5, succinyl-peptide AMC, trypsin-coupled fluorescence. inhibition, % at 15 µM. hit rate 1.1% among 330,000. AID 652115. Q9NXA8; in the data active means inhibition above about 15%
Starred values were filed as active, the others as inactive; x = no result shown. Sampled rows, rich in hits. Any-hit rate of the full collection: about 2.6%.

SMILES	UCH37 inh	NSD2 HMT inh	FGF22 binding	CASP6 VEID inh	SIRT5 inh
O=C(CC1C[C@H](C(=O)N2CCCCC2)[C@@]2(CCc3ccccc3)c3[nH]c4ccccc4c3CCN2C1=O)NCc1cccc(C(F)(F)F)c1 (stereo partly drawn)	7.6	x	0.2	-0.2	-2.0
CCC[n+]1c(C)sc2c(OC)ccc(OC)c21	2.1	-2.4	43.0*	0.2	-0.3
CCN(CC)S(=O)(=O)c1cccc(C(=O)c2c(C)cc3ccccn23)c1	15.3	4.8	43.2*	-1.1	-1.7
Cn1c(=O)cc(SCC(=O)N2CCN(C3CCCCC3)CC2)c2ccccc21	2.3	x	0.1	-5.3	16.8*
O=C(Cc1cccc(NC(=O)C2CCCN(C(=O)C3CCCC3)C2)c1)Nc1cccc(C(=O)N2CCOCC2)c1 (stereo not drawn)	1.7	x	-0.3	1.8	19.1*
COc1cccc(NC(=O)N2CC(=O)N3[C@@H](CO)[C@H](c4ccc(C#CCC5CCCC5)cc4)[C@@H]3C2)c1	x	x	0.0	2.1	20.4*
O=C(O)CCCNc1n[nH]c(=O)[nH]c1=O	4.0	2.5	42.9*	-2.6	12.5
O=C(c1ccc(S(=O)(=O)Nc2ccc(F)cc2)cc1)N1CCN(c2ccccn2)CC1	-1.7	-1.5	42.9*	4.1	-4.3
Nc1ccc(NC2C[C@@H](C(=O)O)NC2=O)cc1 (stereo partly drawn)	4.1	0.3	43.4*	3.8	8.1
CS(=O)(=O)N1[C@@H](CO)[C@@H](c2ccccc2)C12CN(C(=O)C1CC1)C2	x	x	-0.4	2.9	0.2
Cc1cc(C)c(C(=O)COC(=O)CN2C(=O)NC3(CCCC3)C2=O)cc1C	0.6	-2.1	43.1*	0.7	x
COC(=O)CCS(=O)(=O)c1ccc(Cl)c(Cl)c1	1.1	x	x	x	x
Cc1ccc(-c2ccc3c(c2)O[C@H](CN(C)Cc2cccnc2)[C@H](C)CN([C@H](C)CO)S3(=O)=O)cc1	x	x	-0.1	3.1	18.1*
O=C(CCN1CCCCC1)N[C@H]1CC[C@H](CC(=O)N2CCC(Cc3ccccc3)CC2)O[C@@H]1CO	x	x	0.0	1.7	38.5*
Cc1noc(C)c1S(=O)(=O)Nc1ccc2c(c1)C(=O)N([C@@H](C)CO)C[C@@H](C)[C@H](CN(C)C(=O)NC(C)C)OCCCC[C@H](C)O2	x	x	-0.4	3.1	2.2
C[C@H](CO)N1C[C@H](C)[C@H](CN(C)S(=O)(=O)c2cn(C)cn2)OCCCC[C@H](C)Oc2ccc(NC(=O)CCCN(C)C)cc2C1=O	x	x	-0.6	3.4	4.3
COc1ccccc1C/C(N)=N/OC(=O)COc1cc(C)cc(C)c1C	4.2	-4.6	43.4*	3.2	-3.0
COc1ccc(S(=O)(=O)Nc2ccc3c(c2)C(=O)N([C@H](C)CO)C[C@H](C)[C@H](CN(C)S(=O)(=O)c2ccc(Cl)cc2)OCCCC[C@H](C)O3)cc1	x	x	x	-0.8	16.4*
O=C1c2ccccc2C(=O)C12OC2c1cccc2ccccc12 (stereo not drawn)	23.9*	101.4*	0.2	33.1	6.2
Cc1cc(C)n(CC(=O)c2cccc(N)c2)n1	-0.8	-3.5	0.2	-0.2	20.3*
Cc1ccccc1-c1cc(C(=O)NCc2ccc(OC(F)(F)F)cc2)nn1CC1CC(c2cccc([N+](=O)[O-])c2)=NO1 (stereo not drawn)	1.7	x	0.1	-10.0	-6.6
CCN1/C(=C/c2ccc3cccc(C)c3[n+]2CC)Sc2ccccc21	12.5	45.5	x	x	x
O=C(CSc1n[nH]c(=O)n1Cc1ccco1)Nc1ccccc1	1.7	-1.2	0.7	-2.4	15.1*
C[C@@H]1CN([C@@H](C)CO)C(=O)c2cc(-c3cccnc3)cnc2O[C@@H]1CN(C)Cc1ccc(-c2ccccc2)cc1	x	x	0.2	-1.6	3.2
CC(C)(C)C(=O)Nc1nc2c(s1)CN(Cc1ccccc1)CC2	2.2	1.6	43.2*	-6.4	0.5
SMILES	UCH37 inh	NSD2 HMT inh	FGF22 binding	CASP6 VEID inh	SIRT5 inh
O=C1NC[C@H](CCCCN2C[C@H](Cc3ccccc3)N(CCC3CCCCC3)C(=O)C2=O)N(CCc2ccccc2)C1=O	x	x	8.8*	-0.9	3.1
C[C@H]1CN([C@@H](C)CO)C(=O)c2cc(NC(=O)Cn3cnnn3)ccc2O[C@@H]1CN(C)S(=O)(=O)c1ccc(F)cc1	x	x	-0.1	1.8	31.3*
O=S(=O)(NCC[C@@H]1CC[C@@H](NS(=O)(=O)c2ccccc2Cl)[C@H](CO)O1)c1ccc(Cl)cc1	x	x	0.3	1.9	-0.5
C[C@@H]1CN([C@H](C)CO)C(=O)c2ccccc2-c2ccccc2CO[C@H]1CN(C)S(=O)(=O)c1ccccc1F	x	x	-0.2	1.4	-1.5
Cc1ccc(C(=O)NCCC(=O)N2CCC3(CC2)NCCc2[nH]cnc23)cc1C	0.9	10.7	-0.2	0.4	27.8*
COC(=O)c1c(NC(C)=O)sc2c1CCN(Cc1ccccc1)C2	4.6	x	-0.2	1.1	18.0*
O=C(C1CC1)N1CC2(C1)[C@H](c1ccccc1)[C@H](CO)N2C(=O)c1cccnc1	x	x	0.1	1.0	5.0
CN(C(=O)c1ccc(NC(=O)Cc2cccc(NC(=O)C3CCN(C(=O)C4CCCC4)CC3)c2)cc1)C1CCCC1	21.9*	x	0.5	0.3	2.4
COc1ccc(CN(C)C[C@@H]2Oc3ccc(NC(=O)C4CCCCC4)cc3C(=O)N([C@@H](C)CO)C[C@H]2C)cc1	x	x	-0.1	1.9	4.8
Cc1cccc(NC(=O)COC(=O)c2ccccc2SCC(=O)N2CCCC2)c1	-0.8	-2.7	28.3*	-2.1	2.3
Cc1ccc(S(=O)(=O)NNC(=O)C23CCC(CC2)C3)cc1	x	-3.4	42.9*	-2.6	x
C[C@@H](NC(=O)C[C@H]1C[C@H]2c3cc(NC(=O)c4cccnc4)ccc3O[C@H]2[C@H](CO)O1)c1ccccc1	x	x	-0.5	-0.4	0.1
COCCN(C(=O)CCc1nnc(Cc2c[nH]c3ccccc23)o1)C(C)C	2.2	0.5	-0.2	2.9	4.2
Cn1c(SCC(=O)NCC2CCCO2)nnc1-c1ccc(Cl)cc1 (stereo not drawn)	2.7	x	0.1	-1.0	19.2*
C/C(=N\NC(=O)c1cc(C)[nH]n1)c1cccs1	x	-0.6	43.7*	-1.6	1.5
C[C@H](CO)N1C[C@H](C)[C@@H](CN(C)Cc2ccccc2)Oc2ncc(-c3ccccc3F)cc2C1=O	x	x	0.0	-0.4	x
CCc1ccc([C@@H]2CC=C(C(=O)O)[C@H](c3ccc(C(C)(C)C)cc3)N2S(=O)(=O)c2ccc(C)cc2)cc1	12.5	x	40.7	45.1*	22.3*
O=C(O)/C=C/C(=O)Nc1ccc(Cc2ccc(NC(=O)/C=C/C(=O)O)cc2)cc1	4.6	29.8	0.8	0.3	21.8*

Bioassay records (PubChem BioAssay)
